# RGS4 block – human RGS4 inhibition; P49798; HEK293 M3R/RGS4 inducible, Fluo-4 calcium flux; stronger effect = higher value; triggered by carbachol at its EC20; B-score at 10 µM; 0.45% of 310,000 active; AID 463165;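 active means B-score, a plate-corrected calcium signal, over three deviations above library mean, with baseline fluorescence within five deviations of library mean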;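 further: RGS4 expression induced by doxycycline in cells with stable M3 receptor; B-score is computed from the integrated fluorescence ratio over baseline after carbachol; higher B-score means a larger calcium signal and so more RGS4 inhibition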
# Target sequence (P49798 whole entry, looked up): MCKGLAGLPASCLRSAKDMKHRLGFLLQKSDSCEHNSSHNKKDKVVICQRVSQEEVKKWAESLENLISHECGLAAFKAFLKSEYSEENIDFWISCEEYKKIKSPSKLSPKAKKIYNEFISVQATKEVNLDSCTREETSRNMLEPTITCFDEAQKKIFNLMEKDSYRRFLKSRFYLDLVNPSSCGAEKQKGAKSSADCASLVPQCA
# RGS4 pot – RGS4 potentiation or activation | HEK293 M3R/inducible RGS4, carbachol calcium flux Fluo4; stronger effect = lower value | B-score at 10 µM | 0.92% of 310,000 active;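 active means B-score of the integrated calcium signal more than 4 SD below the library mean, with starting fluorescence not abnormally high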;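 further: negative B-score means reduced calcium response which marks RGS4 activation or potentiation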
#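 Also added: carbachol at ECmax as muscarinic agonist stimulus; Assay system: HEK293 cells with stable M3R and inducible RGS4; Timing: overnight RGS4 induction, 30 min dye load 37 °C, 20 min compound RT; Measured by: Fluo4-AM (2 µM) calcium-flux fluorescence, kinetic read.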
# MrgX1 agonist – activates human MrgX1 receptor signaling. Q96LB2. MrgX1-HEK293 cells, Fluo-4 calcium fluorescence, agonist mode; stronger effect = higher value. B-score at 10 µM. 0.44% of 310,000 active. AID 588627;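 active means calcium response B-score plate-corrected fluorescence ratio at least 3 library SD, with starting fluorescence B-score inside 5 SD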
# Target sequence (Q96LB2 whole entry, looked up): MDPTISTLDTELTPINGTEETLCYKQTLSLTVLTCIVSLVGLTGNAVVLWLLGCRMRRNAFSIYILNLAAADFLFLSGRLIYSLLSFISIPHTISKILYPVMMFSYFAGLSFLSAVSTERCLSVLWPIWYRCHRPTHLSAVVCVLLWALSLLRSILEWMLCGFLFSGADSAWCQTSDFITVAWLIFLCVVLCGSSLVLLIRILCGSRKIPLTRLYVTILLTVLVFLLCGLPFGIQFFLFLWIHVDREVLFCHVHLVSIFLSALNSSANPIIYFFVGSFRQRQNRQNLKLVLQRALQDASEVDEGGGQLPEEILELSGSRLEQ
#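 Assay system: MrgX1-expressing HEK293 cells / Amount: fifteen thousand cells per well / Doses: test compound in the initial addition of three / Timing: cells plated overnight, dye loaded 0.5 h 37 °C, 0.5 h room temperature / Technique: kinetic calcium dye fluorescence, Fluo-4 NW / Control set: positive and negative controls per plate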
# MrgX1 PAM – human MrgX1 positive allosteric modulation, primary screen | Q96LB2 | 0.63% of 310,000 active | B-score at 10 µM | MrgX1-HEK293, Fluo-4 calcium flux, FDSS; stronger effect = higher value;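 active means plate-corrected calcium response at least 3 library SD above typical, normal starting fluorescence, not activating the receptor alone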;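 further: compound read alongside a low EC10 to EC30 dose of BAM8-22 agonist; peak minus trough fluorescence over baseline measured at the second addition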
# MrgX1 antagonist – antagonists of human MrgX1 receptor; 1.3% of 310,000 active; AID 588676; MRGX1-HEK293 calcium flux, Fluo-4, BAM8-22 antagonism; stronger effect = lower value; B-score at 10 µM;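 active means calcium-response B-score plate-corrected more than 3 library SD below zero, starting fluorescence within 5 deviations, no agonist response on first addition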;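 further: peak minus trough fluorescence over baseline after final BAM8-22 challenge near maximal dose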
# Active calls of the source: *; i = inactive; . = no result shown. Compounds with a hit are over-represented: about 3.5% of the library has one in this group of screens.
SMILES,RGS4 block,RGS4 pot,MrgX1 agonist,MrgX1 PAM,MrgX1 antagonist
COc1ccccc1C1C=C(c2ccc(C)cc2)Nc2nnnn21 (stereo not given),i,i,i,i,i
COC(=O)c1cc(CNC(=O)c2ccccc2OCc2c(C)noc2C)ccc1OC,i,i,i,i,i
COc1ccc(C2=NN(C(=O)C(O)c3ccccc3)C(O)(C(F)(F)F)C2)cc1 (stereo not given),i,i,29*,i,i
COc1ccc(CN2CCCC(C(=O)c3cccc(C(F)(F)F)c3)C2)cc1O (stereo not given),i,-7.6*,i,i,i
Clc1ccc(OCc2nc3ccccc3[nH]2)cc1,i,i,i,i,i
Cc1cccc(N(Cc2ccccc2)C(=O)c2ccccc2S(C)(=O)=O)c1,i,i,i,i,i
CN1OC(Cn2cc(C#N)c(=O)n(C)c2=O)CC1c1ccccc1 (stereo not given),i,i,i,i,-5.8*
Cc1cc(C)c(C(=O)COC(=O)C2CCN(c3ccc(C(F)(F)F)cn3)CC2)cc1C,i,i,i,i,i
O=C(O)CC(NC(=O)OCc1ccccc1)c1ccccc1 (stereo not given),i,i,i,i,i
O=[N+]([O-])c1cccc(/C=N/Nc2nc(NCc3ccccc3)nc(N3CCOCC3)n2)c1O,i,i,34*,i,i
COc1ccc(OC)c(N(CC(=O)N2CCOCC2)S(C)(=O)=O)c1,i,i,i,i,i
COC(=O)CSc1nnc([C@H](CC(C)C)NC(=O)OC(C)(C)C)o1,i,i,i,i,i
Nc1c(C(=O)N/N=C/c2ccccc2Cl)oc2nc(-c3ccccc3)cc(-c3ccco3)c12,i,i,i,i,-7.7*
Cc1nc(NCC(c2ccccc2)N(C)C)c2c(C)c(C)sc2n1 (stereo not given),i,-9.5*,i,i,i
COc1ccc(-c2csc(NC(=O)C3CCCO3)n2)cc1 (stereo not given),i,-7*,i,i,i
O=[N+]([O-])c1ccc(/C=N/Nc2nc(N3CCCCC3)nc(N3CCCCC3)n2)cc1,i,i,i,i,i
OC1(c2cccs2)CN(c2ccc(Br)cc2)C2=[N+]1CCCS2 (stereo not given),i,-7.2*,i,13*,i
CCn1cc(C2C3=C(CC(C)(C)CC3=O)N(c3ccccc3)C3=C2C(=O)CC(C)(C)C3)c(C)n1,i,i,i,i,i
COc1cccc(/C=N/Nc2nc3ccccc3n3cnnc23)c1O,i,-7.1*,i,i,i
Cc1nc(N2CCOCC2)nc(OCCN2CCOCC2)c1[N+](=O)[O-],i,i,i,i,-5.2*
N#Cc1cc(N)ccc1Sc1ccc(Cl)cc1,i,-7*,i,i,i
O=[N+]([O-])c1c(NCc2ccccc2)cc(N2CCc3ccccc3C2)c2nonc12,i,i,i,i,-6*
CC(=O)c1ccc(OCCCC(=O)NC(C)c2ccc(S(N)(=O)=O)cc2)cc1 (stereo not given),i,i,i,6.6*,i
COc1ccc(NC(=O)C(c2ccc(Cl)cc2)C(C)C)cn1 (stereo not given),i,i,i,i,i
CSc1cccc(NC(=O)c2ccc(CN3CCc4ccccc4C3)cc2)c1,i,i,i,i,-8.2*
SMILES,RGS4 block,RGS4 pot,MrgX1 agonist,MrgX1 PAM,MrgX1 antagonist
O=C(NCCCN1CCCC1=O)Nc1ccccc1F,i,i,i,i,i
O=CN/N=C/c1c(O)ccc2ccccc12,i,i,i,i,-5*
CC(C)(C)OC(=O)[C@H](Cc1ccccc1)NC(=O)c1nc[nH]c1C(=O)N1CCN(C(=O)OC(C)(C)C)CC1,i,i,i,i,i
Cc1ccccc1C(=O)NC1CCN(CC(=O)NCc2ccccc2)CC1,i,i,i,i,i
O=C1NC(=Nc2ccc(Cl)cc2)/C(=C/c2ccco2)S1,i,i,i,i,i
COc1ccc(C(C[N+](=O)[O-])c2c(C)[nH]c3ccccc23)cc1OC (stereo not given),i,i,i,i,i
O=C(NCc1ccon1)C1CCC(=O)N(CCc2ccc(Cl)cc2)C1 (stereo not given),i,i,i,i,i
CC(OC(=O)c1ccncc1)C(=O)Nc1cc(S(=O)(=O)N2CCCCC2)ccc1Cl (stereo not given),i,i,i,i,i
Cc1ncc(CO)c(/C=N/NC(=O)c2cc(Br)ccc2O)c1O,i,i,i,i,i
Cc1cccc(C(=O)Oc2ccc(/C=N/NC(=O)c3cc(O)cc(O)c3)cc2)c1,i,-10*,i,i,i
C[C@H](O)[C@H](O)[C@H]1CNc2nc(N)[nH]c(=O)c2N1,i,i,i,i,-5.4*
O=C1C2CC=CCC2C(=O)N1c1ccc(NCCc2ccc(O)cc2)c([N+](=O)[O-])c1 (stereo not given),i,i,i,i,-5.2*
Cc1ccccc1S(=O)(=O)Cc1ccc(C(=O)N2CCN(c3cccc(C)c3C)CC2)o1,i,-7.2*,i,i,i
Cc1cccc(NC(=O)C(=O)C2C(=O)Nc3ccccc32)c1 (stereo not given),i,i,i,i,i
CC1CC(C)(C)NC(=S)N1CCC(=O)N1c2ccccc2CC1C (stereo not given),i,i,i,i,i
O=C(Nc1cccc2ccccc12)N(CCO)C1CCS(=O)(=O)C1 (stereo not given),i,i,i,i,i
NC(=O)N1c2ccccc2C=Cc2ccccc21,i,i,i,i,i
Cc1ccc(-c2nc(CSc3nc4ccccc4c(=O)n3C)cs2)cc1,i,-7*,i,i,i
CC(NC(=O)C(c1ccccc1)c1ccccc1)C(=O)N1CCCCC1 (stereo not given),i,i,i,i,i
Cc1ccc2c(c1)N(C)/C(=C/c1cccc[n+]1CCO)S2,i,-7.3*,i,i,i
CN(C)c1ccc(/C=C/c2nc3ccccc3c(=O)n2CCO)cc1,i,i,32*,i,i
O=C(Nc1cnn(C23CC4CC(CC(C4)C2)C3)c1)c1cnn2c(C(F)(F)F)cc(-c3ccco3)nc12,i,-8.5*,i,i,i
Cc1cc(OCC(=O)NC2CCN(Cc3ccccc3)CC2)c2c(C)cc(=O)oc2c1,i,i,i,i,i
Nc1nc(Nc2ccccc2)nc(C(F)(F)F)n1,i,i,i,i,i
CCS(=O)(=O)c1ccc2oc(SCC(=O)NCc3ccccc3)nc2c1,i,-7.2*,i,i,i
CC(C)c1ccc2c(c1)CCC1C(C)(CN)CCCC21C (stereo not given),i,i,46*,i,i
O=[N+]([O-])c1ccc(Sc2cccc[n+]2[O-])c2nonc12,i,-8.4*,.,.,.
OCCn1c(C(F)(F)F)nc2ccccc21,i,i,i,i,i

# Source: PubChem BioAssay
